{
  "source": "ChEMBL document CHEMBL4020819",
  "about": "“Discovery of 4-[(2R,4R)-4-({[1-(2,2-Difluoro-1,3-benzodioxol-5-yl)cyclopropyl]carbonyl}amino)-7-(difluoromethoxy)-3,4-dihydro-2H-chromen-2-yl]benzoic Acid (ABBV/GLPG-2222), a Potent Cystic Fibrosis Transmembrane Conductance Regulator (CFTR) Corrector for the Treatment of Cystic Fibrosis” (J Med Chem, 2018)",
  "key": {"[1]": {"test_system": "Cystic fibrosis transmembrane conductance regulator (Homo sapiens), P13569 [F508del]", "sequence (P13569 as listed by the source)": "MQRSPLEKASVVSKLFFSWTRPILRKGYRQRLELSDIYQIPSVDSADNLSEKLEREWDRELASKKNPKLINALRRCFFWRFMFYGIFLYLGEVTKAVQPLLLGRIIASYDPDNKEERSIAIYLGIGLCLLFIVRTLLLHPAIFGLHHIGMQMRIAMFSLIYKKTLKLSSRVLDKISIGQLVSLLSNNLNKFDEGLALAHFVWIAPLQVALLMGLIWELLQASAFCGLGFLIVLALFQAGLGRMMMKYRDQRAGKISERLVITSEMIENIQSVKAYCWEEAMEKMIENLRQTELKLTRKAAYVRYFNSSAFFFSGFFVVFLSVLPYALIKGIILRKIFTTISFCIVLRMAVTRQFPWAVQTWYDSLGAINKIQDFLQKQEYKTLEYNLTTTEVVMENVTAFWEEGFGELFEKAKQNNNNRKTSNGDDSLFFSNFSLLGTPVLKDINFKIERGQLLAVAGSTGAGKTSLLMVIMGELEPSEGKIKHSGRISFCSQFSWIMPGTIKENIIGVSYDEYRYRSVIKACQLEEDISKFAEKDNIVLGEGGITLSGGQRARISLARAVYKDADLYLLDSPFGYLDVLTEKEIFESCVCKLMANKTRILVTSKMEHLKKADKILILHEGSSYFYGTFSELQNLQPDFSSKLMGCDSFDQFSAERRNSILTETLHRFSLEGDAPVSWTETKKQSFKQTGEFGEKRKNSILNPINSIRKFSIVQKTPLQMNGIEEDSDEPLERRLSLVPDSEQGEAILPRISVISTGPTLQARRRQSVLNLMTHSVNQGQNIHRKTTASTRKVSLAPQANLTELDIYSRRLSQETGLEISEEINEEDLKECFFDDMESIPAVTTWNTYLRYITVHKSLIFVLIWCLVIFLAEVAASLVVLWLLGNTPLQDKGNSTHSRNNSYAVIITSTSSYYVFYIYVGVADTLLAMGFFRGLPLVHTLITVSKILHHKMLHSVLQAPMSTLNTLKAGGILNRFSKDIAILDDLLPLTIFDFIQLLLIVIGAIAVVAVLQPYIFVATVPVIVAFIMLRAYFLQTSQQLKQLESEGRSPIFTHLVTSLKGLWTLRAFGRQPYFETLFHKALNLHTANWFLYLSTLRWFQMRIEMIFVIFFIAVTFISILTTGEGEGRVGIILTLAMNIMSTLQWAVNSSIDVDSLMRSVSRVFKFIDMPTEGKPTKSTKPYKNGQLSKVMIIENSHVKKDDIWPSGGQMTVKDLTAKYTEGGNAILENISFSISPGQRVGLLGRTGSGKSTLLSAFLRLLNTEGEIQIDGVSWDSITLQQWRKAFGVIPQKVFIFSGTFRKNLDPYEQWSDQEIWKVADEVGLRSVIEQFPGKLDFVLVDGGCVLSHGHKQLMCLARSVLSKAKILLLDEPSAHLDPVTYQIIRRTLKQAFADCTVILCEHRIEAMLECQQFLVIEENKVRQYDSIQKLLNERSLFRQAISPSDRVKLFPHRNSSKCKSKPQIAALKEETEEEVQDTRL", "experiment": "Corrector activity at HRP-fused CFTR F508del mutant (unknown origin) expressed in human CFBE41o cells assessed as increase in matured protein levels at cell surface after 18 to 24 hrs by luminescence assay relative to 3-[(2R,4R)-4-({[1-(2,2-Difluoro-1,3-benzodioxol-5-yl)cyclopropyl]-carbonyl}amino)-7-methoxy-3,4-dihydro-2H-chromen-2-yl]benzoic acid", "assay_type": "cell-based", "summary_of_the_method": "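Doxycycline-induced (0.5 µg/mL) CFBE41o- cells carrying F508del CFTR with HRP in the fourth exofacial loop, grown 72 h at 37 °C. Compound added for 18-24 h at 33 °C, 8 points, 3-fold dilutions from 20 µM top. Cells washed with DPBS, luminol added, luminescence read. Signal normalized to DMSO and to 3 µM reference corrector. Three replicate plates per EC50.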"}, "[2]": {"experiment": "Lipophilicity, log D of the compound by HPLC method", "assay_type": "physicochemical"}, "[3]": {"target": "Cystic fibrosis transmembrane conductance regulator (Homo sapiens, UniProt P13569, F508DEL)", "sequence (P13569 as listed by the source)": "as above", "experiment": "(§1) Corrector activity at CFTR F508del/F508del mutant in primary HBE cells assessed as increase in chloride ion current across apical membrane measured 18 to 24 hrs post compound treatment on basolateral side of cells in presence of channel potentiator GLPG1837 by trans-epithelial current clamp method", "assay_type": "cell-based", "summary_of_the_method": "(§2)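 Primary bronchial epithelial cells from F508del/F508del patients, grown 35 days at air-liquid interface on filters. Mucus removed with 3 mM DTT 72 h before. Corrector applied basolaterally for 18-24 h at 37 °C, 6 concentrations. TECC-24 at 36.5 °C in HEPES-buffered F-12 Coon's, pH 7.4. Sequential additions: apical benzamil 6 µM, forskolin 10 µM, control potentiator 1 µM, basolateral bumetanide 20 µM.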"}, "[4]": {"test_system": "Cystic fibrosis transmembrane conductance regulator (Homo sapiens), P13569 [F508del]", "experiment": "as §1, with “method relative to 3-[(2R,4R)-4-({[1-(2,2-Difluoro-1,3-benzodioxol-5-yl)cyclopropyl]-carbonyl}amino)-7-methoxy-3,4-dihydro-2H-chromen-2-yl]benzoic acid” for “method”", "assay_type": "cell-based", "summary_of_the_method": "as §2"}, "[5]": {"experiment": "Unbound intrinsic clearance in human hepatocytes", "assay_type": "ADME, cell-based, Hepatocyte"}, "[6]": {"experiment": "Unbound intrinsic clearance in rat hepatocytes", "assay_type": "ADME, cell-based, Hepatocyte"}, "Hepatocyte": {"test_system": "Hepatocyte", "experiment": "Induction of CYP3A4 mRNA expression in human primary hepatocytes at 10 uM after 48 hrs relative to rifampin", "assay_type": "ADME, cell-based", "summary_of_the_method": "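Compound tested at 10 µM; response expressed as percent of the 10 µM rifampin response.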"}, "[7]": {"experiment": "Permeability of the compound by PAMPA", "assay_type": "physicochemical", "conditions": "read-out: permeability"}, "[8]": {"test_system": "Cystic fibrosis transmembrane conductance regulator (Homo sapiens), P13569 [F508del]", "experiment": "as §1, with “membrane at 3 uM” for “membrane”, “method relative to control” for “method”", "assay_type": "cell-based"}, "[9]": {"experiment": "Clearance in rat at 1 mg/kg, iv", "assay_type": "ADME, organism-based", "conditions": "in vivo", "summary_of_the_method": "(§3)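 Rats dosed at 1 mg/kg IV and orally. Dogs dosed at 2 mg/kg IV and 5 mg/kg orally. Readouts: clearance in L/hr/kg, IV half-life in h, and oral F%.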"}, "[10]": {"experiment": "Half life in rat at 1 mg/kg, iv", "assay_type": "ADME, organism-based", "conditions": "in vivo", "summary_of_the_method": "as §3"}, "[11]": {"experiment": "Oral bioavailability in rat at 1 mg/kg", "assay_type": "ADME, organism-based", "conditions": "in vivo", "summary_of_the_method": "as §3"}},
  "note": "pEC50: −log10 of the molar value.",
  "data": [
    {"compound": "CC1(C)C[C@@H](NC(=O)C2(c3ccc4c(c3)OC(F)(F)O4)CC2)c2ccc(F)cc2O1", "values": [
      {"measurement": "max activation", "setting": "[1]", "result": 98, "unit": "%"}
    ]},
    {"compound": "O=C(NC1CC(c2ccccc2)Oc2ccccc21)C1(c2ccc3c(c2)OC(F)(F)O3)CC1", "note": "(stereo not drawn)", "values": [
      {"measurement": "max activation", "setting": "[1]", "result": 108, "unit": "%"},
      {"measurement": "logD", "setting": "[2]", "result": 5.31}
    ]},
    {"compound": "CC1(C)C[C@@H](NC(=O)C2(c3ccc4c(c3)OC(F)(F)O4)CC2)c2ccc(F)c(Cl)c2O1", "values": [
      {"measurement": "max activation", "setting": "[1]", "result": 51, "unit": "%"},
      {"measurement": "logD", "setting": "[2]", "result": 5.4}
    ]},
    {"compound": "O=C(O)c1cccc([C@H]2C[C@@H](NC(=O)C3(c4ccc5c(c4)OC(F)(F)O5)CC3)c3ccc(OC(F)F)cc3O2)c1", "values": [
      {"measurement": "logD", "setting": "[2]", "result": 4.02},
      {"measurement": "pEC50", "setting": "[3]", "result": 7.12},
      {"measurement": "max activation", "setting": "[4]", "result": 117, "unit": "%"},
      {"measurement": "CL free", "setting": "[5]", "result": 14, "unit": "L/h/kg"},
      {"measurement": "CL free", "setting": "[6]", "result": 7, "unit": "L/h/kg"}
    ]},
    {"compound": "O=C(O)c1cccc([C@H]2C[C@@H](NC(=O)C3(c4ccc5c(c4)OC(F)(F)O5)CC3)c3ccc(F)cc3O2)c1", "values": [
      {"measurement": "logD", "setting": "[2]", "result": 4.03},
      {"measurement": "pEC50", "setting": "[3]", "result": 6.96},
      {"measurement": "CL free", "setting": "[5]", "result": 26, "unit": "L/h/kg"},
      {"measurement": "CL free", "setting": "[6]", "result": 4, "unit": "L/h/kg"},
      {"measurement": "Activity", "setting": "Hepatocyte", "result": 40, "unit": "%"}
    ]},
    {"compound": "O=C(NC1C[C@H](c2cccc(CO)c2)Oc2ccccc21)C1(c2ccc3c(c2)OC(F)(F)O3)CC1", "note": "(stereo partly drawn)", "values": [
      {"measurement": "max activation", "setting": "[1]", "result": 93, "unit": "%"},
      {"measurement": "logD", "setting": "[2]", "result": 4.82},
      {"measurement": "pEC50", "setting": "[3]", "result": 6.12},
      {"measurement": "max activation", "setting": "[4]", "result": 103, "unit": "%"},
      {"measurement": "Papp", "setting": "[7]", "result": 1.15, "unit": "×10⁻⁶ cm/s"},
      {"measurement": "CL free", "setting": "[5]", "result": 235, "unit": "L/h/kg"},
      {"measurement": "CL free", "setting": "[6]", "result": 471, "unit": "L/h/kg"}
    ]},
    {"compound": "Cc1ccc2c(c1)O[C@@H](c1cccc(C(=O)O)c1)C[C@H]2NC(=O)C1(c2ccc3c(c2)OC(F)(F)O3)CC1", "values": [
      {"measurement": "logD", "setting": "[2]", "result": 4.01},
      {"measurement": "Activity", "setting": "[8]", "result": "< 60", "unit": "%"},
      {"measurement": "CL free", "setting": "[5]", "result": 21, "unit": "L/h/kg"},
      {"measurement": "CL free", "setting": "[6]", "result": 8, "unit": "L/h/kg"}
    ]},
    {"compound": "COc1ccc2c(c1)O[C@@H](c1ccc(C(=O)O)cc1)C[C@H]2NC(=O)C1(c2ccc3c(c2)OC(F)(F)O3)CC1", "values": [
      {"measurement": "pEC50", "setting": "[3]", "result": 8.05},
      {"measurement": "max activation", "setting": "[4]", "result": 94, "unit": "%"},
      {"measurement": "CL free", "setting": "[5]", "result": 15, "unit": "L/h/kg"},
      {"measurement": "CL free", "setting": "[6]", "result": 3, "unit": "L/h/kg"},
      {"measurement": "Activity", "setting": "Hepatocyte", "result": 0, "unit": "%"},
      {"measurement": "clearance", "setting": "[9]", "result": 10.3, "unit": "mL/min/kg"},
      {"measurement": "half-life", "setting": "[10]", "result": 264, "unit": "min"},
      {"measurement": "bioavailability", "setting": "[11]", "result": 78, "unit": "%"}
    ]},
    {"compound": "COc1ccc2c(c1)O[C@H](c1ccc(OC)c(OC)c1)C[C@@H]2NC(=O)C1(c2ccc3c(c2)OC(F)(F)O3)CC1", "note": "[A-1596584]", "values": [
      {"measurement": "max activation", "setting": "[1]", "result": 69, "unit": "%"},
      {"measurement": "logD", "setting": "[2]", "result": 4.96},
      {"measurement": "Activity", "setting": "[8]", "result": "< 30", "unit": "%"},
      {"measurement": "Papp", "setting": "[7]", "result": 0.3, "unit": "×10⁻⁶ cm/s"},
      {"measurement": "CL free", "setting": "[5]", "result": 1250, "unit": "L/h/kg"},
      {"measurement": "CL free", "setting": "[6]", "result": 775, "unit": "L/h/kg"}
    ]},
    {"compound": "COc1ccc2c(c1)O[C@@H](c1cccc(C(=O)O)c1)C[C@H]2NC(=O)C1(c2ccc3c(c2)OC(F)(F)O3)CC1", "values": [
      {"measurement": "max activation", "setting": "[1]", "result": 101, "unit": "%"},
      {"measurement": "logD", "setting": "[2]", "result": 3.84},
      {"measurement": "pEC50", "setting": "[3]", "result": 6.62},
      {"measurement": "max activation", "setting": "[4]", "result": 95, "unit": "%"},
      {"measurement": "Papp", "setting": "[7]", "result": 14.3, "unit": "×10⁻⁶ cm/s"},
      {"measurement": "CL free", "setting": "[5]", "result": 25, "unit": "L/h/kg"},
      {"measurement": "CL free", "setting": "[6]", "result": 17, "unit": "L/h/kg"},
      {"measurement": "Activity", "setting": "Hepatocyte", "result": 14, "unit": "%"},
      {"measurement": "clearance", "setting": "[9]", "result": 20.7, "unit": "mL/min/kg"},
      {"measurement": "half-life", "setting": "[10]", "result": 168, "unit": "min"},
      {"measurement": "bioavailability", "setting": "[11]", "result": 24, "unit": "%"}
    ]},
    {"compound": "COc1ccc2c(c1)OC(c1ccc(OC)c(OC)c1)CC2NC(=O)C1(c2ccc3c(c2)OC(F)(F)O3)CC1", "note": "(stereo not drawn)", "values": [
      {"measurement": "max activation", "setting": "[1]", "result": 118, "unit": "%"},
      {"measurement": "logD", "setting": "[2]", "result": 5}
    ]}
  ]
}
